A selection: hits, their analogues and other compounds. The true share with any hit is near 2.3%.
TRPC4 inh: blocks the mouse TRPC4 cation channel | B-score at 10 µM | Q9QUQ5 | hit rate 0.39% among 300,000 | HEK293 TRPC4beta/mu-opioid, DAMGO-evoked Fluo4 calcium flux; active compounds read low;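 active means B-score over 3 SD under the library average, no early fluorescence shift, positive overall ratio signal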
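Assay system: HEK293 cells with stable TRPC4beta plus mu-opioid receptor expression. Dosing: single dose. Measured by: Fluo4 Ca2+ flux fluorescence. Also added: DAMGO in two steps, submaximal then maximal. Read-out: B score from integrated Fluo4 fluorescence ratio.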
TRPC6 act: activators of mouse TRPC6 channel | HEK293-TRPC6 membrane potential dye fluorescence; active compounds read high | B-score at 10 µM | hit rate 0.13% among 310,000;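 active means B-score of the integrated fluorescence ratio above library mean plus 3 SD, and starting fluorescence ratio within library mean plus 5 SD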;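 further: higher score means more depolarization so channel activation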
Target sequence (Q61143 whole entry, looked up): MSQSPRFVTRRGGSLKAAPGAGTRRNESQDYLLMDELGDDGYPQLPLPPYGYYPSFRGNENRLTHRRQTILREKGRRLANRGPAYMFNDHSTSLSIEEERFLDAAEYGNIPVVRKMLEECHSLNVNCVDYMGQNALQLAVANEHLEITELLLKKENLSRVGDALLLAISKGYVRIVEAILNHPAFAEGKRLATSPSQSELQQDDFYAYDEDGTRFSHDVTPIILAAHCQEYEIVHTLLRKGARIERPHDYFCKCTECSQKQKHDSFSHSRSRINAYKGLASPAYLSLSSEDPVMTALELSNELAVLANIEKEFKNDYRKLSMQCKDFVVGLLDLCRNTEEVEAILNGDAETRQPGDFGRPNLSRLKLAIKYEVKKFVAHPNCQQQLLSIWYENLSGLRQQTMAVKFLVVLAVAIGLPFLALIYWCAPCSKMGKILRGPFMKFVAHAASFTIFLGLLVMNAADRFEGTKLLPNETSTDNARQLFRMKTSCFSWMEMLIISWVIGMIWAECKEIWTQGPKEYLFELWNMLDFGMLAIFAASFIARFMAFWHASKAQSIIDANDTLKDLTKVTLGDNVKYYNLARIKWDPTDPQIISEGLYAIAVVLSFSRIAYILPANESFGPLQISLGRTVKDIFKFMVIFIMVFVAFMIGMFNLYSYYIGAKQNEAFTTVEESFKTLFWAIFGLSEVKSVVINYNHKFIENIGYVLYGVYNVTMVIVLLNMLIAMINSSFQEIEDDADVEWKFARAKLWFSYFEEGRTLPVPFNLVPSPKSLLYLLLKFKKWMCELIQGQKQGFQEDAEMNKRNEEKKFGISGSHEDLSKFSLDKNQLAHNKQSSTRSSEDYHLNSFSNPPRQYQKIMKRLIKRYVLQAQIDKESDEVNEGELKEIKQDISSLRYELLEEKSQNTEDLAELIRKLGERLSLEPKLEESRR
TRPC4 act: activators of mouse TRPC4 channel; B-score at 10 µM; hit rate 0.49% among 310,000; HEK293 TRPC4beta/mu-opioid, Fluo4 calcium fluorescence; active compounds read high; AID 2237;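 active means B-score above 5 SD of library B-scores, and initial fluorescence ratio not above library mean plus 5 SD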;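 further: positive B-score marks a calcium rise read as TRPC4 activation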
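System – HEK293 cells stably co-expressing mouse TRPC4beta and mu-opioid receptor · Signal – Fluo4 calcium-sensitive dye fluorescence, kinetic, 1 Hz baseline · Benchmarks – buffer (low) and maximal DAMGO (high) · Read-out – B score of integrated fluorescence ratio per well · Incubation – dye loading 45 min room temperature, 110 s kinetic read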
TRPC6 inh: inhibitors of mouse TRPC6 channel; Q61143; HEK293-TRPC6, membrane potential dye, ACh-evoked depolarization; active compounds read low; B-score at 10 µM; hit rate 1.1% among 310,000; AID 2553;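 active means B-score under library mean minus 3 SD, initial fluorescence not abnormally high, positive integrated signal ratio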;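 further: B-score derived from integrated fluorescence ratio over the kinetic read; more negative B-score means stronger inhibition of depolarization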
TRPC4 PAM: TRPC4 (mouse) allosteric potentiation | Q9QUQ5 | HEK293 TRPC4beta/mu-opioid, DAMGO EC20, Fluo-4 Ca2+ flux; active compounds read high | B-score at 10 µM | hit rate 0.42% among 310,000 | AID 2227;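 active means B-score of calcium response area above 5 SD of library B-scores, with initial fluorescence ratio within 5 SD of library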;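 further: B-score of integrated fluorescence ratio over time as area under calcium response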
Active calls of the source: *; i = inactive.

SMILES | TRPC4 inh | TRPC6 act | TRPC4 act | TRPC6 inh | TRPC4 PAM
CC1CCC(NC(=O)Cn2c(=O)oc3ccccc32)CC1 (stereo not given) | i | i | i | i | i
CC(C)[C@H](NC(=O)N1CC(=O)Nc2ccccc21)C(=O)N1CCC[C@@H]1C(=O)O | i | i | i | i | i
C=CCNC(=O)c1scc2c1CCCC2 | i | i | i | i | i
Cc1nc(N2CCN(C)CC2)c2c3c(sc2n1)CCCC3 | i | i | i | -5.4* | i
COc1ccc(Nc2cc(C)c3c(O)cccc3n2)cc1 | -5* | i | i | i | i
O=C(NCc1cccs1)C1CC(c2ccccc2O)=NO1 (stereo not given) | i | i | i | i | i
Cc1cc(C)c(C(=O)c2ccc(C(=O)N(C(C)C)C(C)C)cc2)c(C)c1 | i | i | i | i | 10*
COc1ccc(CNCc2cc(C)c(OC)cc2C)c(OC)c1 | -5* | i | i | i | i
CCn1c(SCC(=O)NCC(=O)Nc2ccc(F)cc2)nnc1-c1ccncc1 | i | i | i | i | i
O=C(/C=C/NCc1cccnc1)c1ccc(-c2ccccc2)cc1 | i | i | i | i | i
Cc1nn(C(=O)c2cccnc2)c(C)c1Sc1ccccc1 | -6* | i | i | i | i
CN(Cc1cccc(F)c1)CC(O)COCc1ccccc1Cl (stereo not given) | -6* | i | i | i | i
CN(Cc1ccccc1)C(=O)C1CCCN(Cc2cccc(Cl)c2)C1 (stereo not given) | -8* | i | i | i | i
Cc1ccc(-c2cc(-c3ccccc3)nc(NN)n2)cc1 | i | i | i | i | 12*
CCn1c(N2CCN(C(=O)NC3CCCCC3)CC2)nc2ccccc21 | i | i | 46* | i | i
O=C(N/N=C/c1ccc2c(c1)OCO2)c1ccc2ccccc2n1 | i | i | i | i | i
O=C(CNC(=O)c1cccs1)N=Nc1c(O)[nH]c2ccc([N+](=O)[O-])cc12 | i | i | i | i | i
Cc1onc(-c2ccccc2)c1C(=O)NNC(=O)c1ccccc1O | i | i | i | i | i
CCOC(=O)C1CCCN(Cc2nc(CC3CC3)no2)C1 (stereo not given) | i | i | i | i | i
CCOC(=O)C1CCCN(CCC(C)c2ccccc2)C1 (stereo not given) | i | i | i | i | i
O=C(N/N=C/C(Br)=C/c1ccccc1)c1ccccc1[N+](=O)[O-] | i | i | i | i | 12*
CC(C)(CNc1ccc(S(=O)(=O)C(F)(F)F)cc1[N+](=O)[O-])N1CCOCC1 | i | i | i | i | i
COc1ccc(Cl)cc1C(=O)NCC(c1ccco1)N(C)C (stereo not given) | i | i | i | i | i
Nc1ccc(-c2nc3ncccc3o2)cc1 | i | i | i | i | i
O=C(O)c1cccc(S(=O)(=O)N2CCCC2)c1 | i | i | i | i | i
SMILES | TRPC4 inh | TRPC6 act | TRPC4 act | TRPC6 inh | TRPC4 PAM
Cc1csc2c(N3CCN(C(=O)c4ccc(C(C)(C)C)cc4)CC3)ncnc12 | i | i | 67* | i | i
C=CCOC(=O)Nc1c(C(=O)OC)[nH]c2ccc(Cl)cc12 | i | i | i | i | i
CCN1CCN(C(=S)Nc2ccsc2C(=O)OC)CC1 | i | i | 57* | i | i
Brc1cccc(-c2cnco2)c1 | i | i | i | i | i
C=CCNc1nc(N2CCCC2)nc2ccccc12 | -7* | i | i | i | i
CCCOc1ccc(C(=O)NNC(=S)NC(=O)CC)cc1 | i | i | 46* | i | i
O=C(CCS(=O)(=O)c1ccccc1)NC1CCCCC1 | i | i | i | i | i
O=C(NCCN1CCCC1)c1ccc2c(=O)n(CCc3ccccc3)c(=O)[nH]c2c1 | i | i | i | i | 12*

Bioassay records from PubChem.
